Measurements published in ChEMBL document CHEMBL1157854, “In-vivo analgesic and anti-inflammatory activities of newly synthesized benzimidazole derivatives” (2010).

Columns and labels:
[1] = system: Mus musculus; assay: Analgesic activity in Swiss albino mouse assessed as protection against acetic acid-induced writhing at 100 mg/kg, po administered 1 hr prior to acetic acid challenge relative to control measured after 3 hrs; type: functional
In short: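 Swiss albino mice (20–25 g), six per group. Baseline writhes counted over 20 min starting 5 min after ip 0.6% acetic acid (10 ml/kg); the same mice were dosed orally the next day, 1 h before acetic acid, and writhes counted again. Protection = (1 − […]) × 100. Mean ± SE; one-way ANOVA with Tukey–Kramer test, p < 0.01.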

[2] = system: Rattus norvegicus; assay: Antiinflammatory activity in albino rat assessed as inhibition of carrageenan-induced paw oedema at 100 mg/kg, po measured after 120 mins of carrageenan challenge relative to control; type: functional; conditions: 2 h
In short: (§1)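 Rat hind paw oedema induced by 0.1 mL 1% carrageenan injected subplantar into the right hind paw. Paw volume measured plethysmographically before carrageenan and at 30, 60, 120 and 180 min after. Percent oedema inhibition calculated versus a saline control group. Six animals per group, mean ± SE; one-way ANOVA with Tukey–Kramer test, p < 0.01.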

[3] = system: Rattus norvegicus; assay: Antiinflammatory activity in albino rat assessed as inhibition of carrageenan-induced paw oedema at 100 mg/kg, po measured after 60 mins of carrageenan challenge relative to control; type: functional; conditions: 1 h; in short: as §1
[4] = system: Rattus norvegicus; assay: Antiinflammatory activity in albino rat assessed as inhibition of carrageenan-induced paw oedema at 100 mg/kg, po measured after 180 mins of carrageenan challenge relative to control; type: functional; conditions: 3 h; in short: as §1
[5] = system: Rattus norvegicus; assay: Antiinflammatory activity in albino rat assessed as inhibition of carrageenan-induced paw oedema at 100 mg/kg, po measured after 30 mins of carrageenan challenge relative to control; type: functional; conditions: 0.5 h; in short: as §1
[6] = organism: Rattus norvegicus; assay: animal or person; conditions: albino, po, 2 h, read-out: INH
[7] = organism: Rattus norvegicus; assay: animal or person; conditions: albino, po, 1 h, read-out: INH
[8] = organism: Rattus norvegicus; assay: animal or person; conditions: albino, po, 0.5 h, read-out: INH
[9] = organism: Rattus norvegicus; assay: animal or person; conditions: albino, po, 3 h, read-out: INH

SMILES	Activity [1]	inhibition in vivo at 100 mg/kg [2]	inhibition in vivo at 100 mg/kg [3]	inhibition in vivo at 100 mg/kg [4]	inhibition in vivo at 100 mg/kg [5]	inhibition in vivo at 50 mg/kg [6]	inhibition in vivo at 50 mg/kg [7]	inhibition in vivo at 50 mg/kg [8]	inhibition in vivo at 50 mg/kg [9]
COc1ccc(NCc2nc3ccc(Br)cc3[nH]2)cc1	83.33%	17.6%	13.3%	12.5%	–	–	–	–	–
c1ccc(NCc2nc3ccccc3[nH]2)cc1	72.33%	41.1%	26.6%	38.8%	7.6%	–	–	–	–
Clc1ccccc1NCc1nc2ccc(Br)cc2[nH]1	80%	23.5%	20%	22.2%	–	–	–	–	–
Brc1ccc(NCc2nc3ccc(Br)cc3[nH]2)cc1	85.66%	23.5%	20%	16.6%	–	–	–	–	–
Clc1cccc(NCc2nc3ccccc3[nH]2)c1	81.33%	41.1%	26.6%	44.4%	15.3%	–	–	–	–
Brc1ccc2nc(CNc3ccccc3)[nH]c2c1	80%	29.4%	26.6%	22.2%	7.6%	–	–	–	–
Cc1ccc(NCc2nc3ccc(Br)cc3[nH]2)cc1	88%	23.5%	20%	16.6%	7.6%	–	–	–	–
O=[N+]([O-])c1ccc2nc(CNc3ccc(Br)cc3)[nH]c2c1	79%	23.5%	20%	22.2%	15.3%	–	–	–	–
CS(=O)(=O)Nc1ccc([N+](=O)[O-])cc1Oc1ccccc1 [NIMESULIDE]	–	–	–	–	–	41.1%	26.6%	15.3%	44.4%
Clc1cccc(NCc2nc3ccc(Br)cc3[nH]2)c1	89%	17.6%	26.6%	16.6%	7.6%	–	–	–	–
COc1ccc(NCc2nc3ccccc3[nH]2)cc1	83.33%	29.4%	26.6%	33.3%	7.6%	–	–	–	–
